Results as given in ChEMBL document CHEMBL1138555, “N-acylated and N,N'-diacylated imidazolidine-2-thione derivatives and N,N'-diacylated tetrahydropyrimidine-2(1H)-thione analogues: synthesis and antiproliferative activity” (Eur J Med Chem, 2009).

How the values were obtained:
UO-31 = assay: Growth inhibition of human UO31 cells after 48 hrs by sulforhodamine B assay; type: functional; conditions: UO-31, 48 h
In short: (§1)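 NCI in vitro panel screen. Compounds tested at five 10-fold dilutions, 10^-4 to 10^-8 M. Cells in 96-well plates were exposed for the last 48 h of a 72 h incubation. Viability/growth was read by sulforhodamine B protein assay. GI50 is the concentration giving 50% growth inhibition. Values beyond the tested range are reported as greater or less than the maximum or minimum concentration.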

NCI-H460 = assay: Growth inhibition of human NCI-H460 cells after 48 hrs by sulforhodamine B assay; type: functional; conditions: NCI-H460, 48 h
In short: (§2)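 NCI screen panel. Five 10-fold concentrations from 10^-4 to 10^-8 M. Exposure for the last 48 h of a 72 h incubation. Growth estimated by sulforhodamine B protein assay. GI50 is the concentration giving 50% growth inhibition. Where that level was not reached or was exceeded, the value is given as above or below the highest or lowest concentration tested.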

SNB-19 = assay: Growth inhibition of human SNB19 cells after 48 hrs by sulforhodamine B assay; type: functional; conditions: SNB-19, 48 h; in short: as §1
MT4 = assay: Antiproliferative activity against human MT4 cells assessed as reduction of growth by MTT assay; type: functional, cell-based
In short: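 MT-4 lymphoblastoid T cells (ATCC) in RPMI 1640 with 10% FCS, penicillin/streptomycin, checked for mycoplasma. 1 × 10⁴ mock-infected cells per well with serial dilutions from a 100 mM DMSO stock. Incubated 4 days at 37 °C, viable cells counted by MTT. IC50 versus untreated controls by linear regression. Mean of three separate experiments.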

U-251 = assay: Growth inhibition of human U251 cells after 48 hrs by sulforhodamine B assay; type: functional; conditions: U-251, 48 h; in short: as §1
HOP-92 = assay: Growth inhibition of human HOP92 cells after 48 hrs by sulforhodamine B assay; type: functional; conditions: HOP-92, 48 h; in short: as §2
A549 = assay: Growth inhibition of human A549 cells after 48 hrs by sulforhodamine B assay; type: functional; conditions: A549, 48 h; in short: as §2
RXF 393 = assay: Growth inhibition of human RXF393 cells after 48 hrs by sulforhodamine B assay; type: functional; conditions: RXF 393, 48 h; in short: as §2
SK-OV-3 = assay: Growth inhibition of human SKOV3 cells after 48 hrs by sulforhodamine B assay; type: functional; conditions: SK-OV-3, 48 h; in short: as §2
K562 = assay: Growth inhibition of human K562 cells after 48 hrs by sulforhodamine B assay; type: functional; conditions: K562, 48 h; in short: as §2
HT-29 = assay: Growth inhibition of human HT-29 cells after 48 hrs by sulforhodamine B assay; type: functional; conditions: HT-29, 48 h; in short: as §2
HL-60(TB) = assay: Growth inhibition of human HL-60(TB) cells after 48 hrs by sulforhodamine B assay; type: functional; conditions: HL-60, 48 h
In short: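 NCI 60-cell-line screen protocol: cells exposed to compound at five 10-fold dilutions from 10^-4 to 10^-8 M for the last 48 h of a 72 h incubation. Sulforhodamine B protein assay estimated viability/growth. GI50 (50% growth inhibition) derived; where not reached or exceeded, reported as greater or less than the highest or lowest concentration tested.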

NCI-H23 = assay: Growth inhibition of human NCI-H23 cells after 48 hrs by sulforhodamine B assay; type: functional; conditions: NCI-H23, 48 h; in short: as §2
TK-10 = assay: Growth inhibition of human TK10 cells after 48 hrs by sulforhodamine B assay; type: functional; conditions: TK-10, 48 h; in short: as §1
Malme-3M = assay: Growth inhibition of human MALME-3M cells after 48 hrs by sulforhodamine B assay; type: functional; in short: as §2
NCI-H322M = assay: Growth inhibition of human NCI-H322M cells after 48 hrs by sulforhodamine B assay; type: functional; in short: as §2
SNB-75 = assay: Growth inhibition of human SNB75 cells after 48 hrs by sulforhodamine B assay; type: functional; conditions: SNB-75, 48 h; in short: as §1
MDA-MB-435 = assay: Growth inhibition of human MDA-MB-435 cells after 48 hrs by sulforhodamine B assay; type: functional; conditions: MDA-MB-435, 48 h; in short: as §2
ACHN = assay: Growth inhibition of human ACHN cells after 48 hrs by sulforhodamine B assay; type: functional; in short: as §2
SF-268 = assay: Growth inhibition of human SF268 cells after 48 hrs by sulforhodamine B assay; type: functional; conditions: SF-268, 48 h; in short: as §2
IGROV-1 = assay: Growth inhibition of human IGROV1 cells after 48 hrs by sulforhodamine B assay; type: functional; conditions: IGROV-1, 48 h; in short: as §2
KM12 = assay: Growth inhibition of human KM12 cells after 48 hrs by sulforhodamine B assay; type: functional; conditions: KM12, 48 h; in short: as §2
SW-620 = assay: Growth inhibition of human SW620 cells after 48 hrs by sulforhodamine B assay; type: functional; conditions: SW-620, 48 h; in short: as §1
SK-MEL-2 = assay: Growth inhibition of human SK-MEL-2 cells after 48 hrs by sulforhodamine B assay; type: functional; conditions: SK-MEL-2, 48 h; in short: as §2
SF-539 = assay: Growth inhibition of human SF539 cells after 48 hrs by sulforhodamine B assay; type: functional; conditions: SF-539, 48 h; in short: as §2
OVCAR-4 = assay: Growth inhibition of human OVCAR4 cells after 48 hrs by sulforhodamine B assay; type: functional; conditions: OVCAR-4, 48 h; in short: as §2
T47D = assay: Growth inhibition of human T47D cells after 48 hrs by sulforhodamine B assay; type: functional; in short: as §1
MCF7 = assay: Growth inhibition of human MCF7 cells after 48 hrs by sulforhodamine B assay; type: functional; conditions: MCF7, 48 h; in short: as §2
MOLT-4 = assay: Growth inhibition of human MOLT4 cells after 48 hrs by sulforhodamine B assay; type: functional; conditions: MOLT-4, 48 h; in short: as §2
HCT-15 = assay: Growth inhibition of human HCT15 cells after 48 hrs by sulforhodamine B assay; type: functional; conditions: HCT-15, 48 h; in short: as §2
OVCAR-8 = assay: Growth inhibition of human OVCAR8 cells after 48 hrs by sulforhodamine B assay; type: functional; conditions: OVCAR-8, 48 h; in short: as §2
PC-3 = assay: Growth inhibition of human PC3 cells after 48 hrs by sulforhodamine B assay; type: functional; conditions: PC-3, 48 h; in short: as §2
BT-549 = assay: Growth inhibition of human BT549 cells after 48 hrs by sulforhodamine B assay; type: functional; conditions: BT-549, 48 h; in short: as §2
CAKI-1 = assay: Growth inhibition of human Caki1 cells after 48 hrs by sulforhodamine B assay; type: functional; conditions: CAKI-1, 48 h; in short: as §2
EKVX = assay: Growth inhibition of human EKVX cells after 48 hrs by sulforhodamine B assay; type: functional; in short: as §2
SK-MEL-5 = assay: Growth inhibition of human SK-MEL-5 cells after 48 hrs by sulforhodamine B assay; type: functional; conditions: SK-MEL-5, 48 h; in short: as §2
CCRF-CEM = assay: Growth inhibition of human CCRF-CEM cells after 48 hrs by sulforhodamine B assay; type: functional; in short: as §2
SK-MEL-28 = assay: Growth inhibition of human SK-MEL-28 cells after 48 hrs by sulforhodamine B assay; type: functional; conditions: SK-MEL-28, 48 h; in short: as §2
[1] = Growth inhibition of human […] cells after 48 hrs by sulforhodamine B assay; type: functional; in short: as §2
SN12C = assay: Growth inhibition of human SN12C cells after 48 hrs by sulforhodamine B assay; type: functional; in short: as §1
SF-295 = assay: Growth inhibition of human SF295 cells after 48 hrs by sulforhodamine B assay; type: functional; conditions: SF-295, 48 h; in short: as §2
OVCAR-3 = assay: Growth inhibition of human OVCAR-3 cells after 48 hrs by sulforhodamine B assay; type: functional; conditions: OVCAR-3, 48 h; in short: as §2
COLO 205 = assay: Growth inhibition of human COLO205 cells after 48 hrs by sulforhodamine B assay; type: functional; conditions: COLO 205, 48 h; in short: as §2
UACC-62 = assay: Growth inhibition of human UACC62 cells after 48 hrs by sulforhodamine B assay; type: functional; conditions: UACC-62, 48 h; in short: as §1
MDA-MB-231 = assay: Growth inhibition of human MDA-MB-231 cells after 48 hrs by sulforhodamine B assay; type: functional; conditions: MDA-MB-231, 48 h; in short: as §2
DU-145 = assay: Growth inhibition of human DU145 cells after 48 hrs by sulforhodamine B assay; type: functional; conditions: DU-145, 48 h; in short: as §2
LOX IMVI = assay: Growth inhibition of human LOXIMVI cells after 48 hrs by sulforhodamine B assay; type: functional; in short: as §2
SR = assay: Growth inhibition of human SR cells after 48 hrs by sulforhodamine B assay; type: functional; in short: as §1

Question: Which GI50 (UO-31) does the source give for `N#CC(C#N)=CN1CCN(C(=O)c2ccco2)C1=S` here?
Answer: 10.5 µM

Question: And the GI50 (NCI-H460)?
Answer: 3.3 µM

Question: What about the GI50 (SNB-19) of the same molecule?
Answer: 38.7 µM

Question: And the IC50 (MT4)?
Answer: 4.4 µM

Question: What about the GI50 (U-251) of the same molecule?
Answer: 6.6 µM

Question: And the GI50 (HOP-92)?
Answer: 22.4 µM

Question: And the GI50 (A549)?
Answer: 13.5 µM

Question: What about the GI50 (RXF 393) of the same molecule?
Answer: 2.6 µM

Question: And the GI50 (SK-OV-3)?
Answer: 33.1 µM

Question: And the GI50 (K562)?
Answer: 6.6 µM

Question: And the GI50 (HT-29)?
Answer: 27.7 µM

Question: What about the GI50 (HL-60(TB)) of the same molecule?
Answer: 19.8 µM

Question: And the GI50 (NCI-H23)?
Answer: 5.8 µM

Question: And the GI50 (TK-10)?
Answer: 4.6 µM

Question: What about the GI50 (Malme-3M) of the same molecule?
Answer: 47.8 µM

Question: What about the GI50 (NCI-H322M) of the same molecule?
Answer: 15.5 µM

Question: What about the GI50 (SNB-75) of the same molecule?
Answer: 40.6 µM

Question: And the GI50 (MDA-MB-435)?
Answer: 5.3 µM

Question: And the GI50 (ACHN)?
Answer: 9.4 µM

Question: And the GI50 (SF-268)?
Answer: 31.4 µM

Question: And the GI50 (IGROV-1)?
Answer: 6.6 µM

Question: What about the GI50 (KM12) of the same molecule?
Answer: 4.1 µM

Question: And the GI50 (SW-620)?
Answer: 5.6 µM

Question: And the GI50 (SK-MEL-2)?
Answer: 4.3 µM

Question: And the GI50 (SF-539)?
Answer: 2.5 µM

Question: What about the GI50 (OVCAR-4) of the same molecule?
Answer: 20.1 µM

Question: What about the GI50 (T47D) of the same molecule?
Answer: 21.2 µM

Question: What about the GI50 (MCF7) of the same molecule?
Answer: 3.5 µM

Question: And the GI50 (MOLT-4)?
Answer: 5.2 µM

Question: What about the GI50 (HCT-15) of the same molecule?
Answer: 5.2 µM

Question: And the GI50 (OVCAR-8)?
Answer: 14.6 µM

Question: What about the GI50 (PC-3) of the same molecule?
Answer: 17.2 µM

Question: And the GI50 (BT-549)?
Answer: 6.9 µM

Question: What about the GI50 (CAKI-1) of the same molecule?
Answer: 4.8 µM

Question: And the GI50 (EKVX)?
Answer: 11.9 µM

Question: And the GI50 (SK-MEL-5)?
Answer: 2.9 µM

Question: And the GI50 (CCRF-CEM)?
Answer: 79.7 µM

Question: What about the GI50 (SK-MEL-28) of the same molecule?
Answer: 12.5 µM

Question: And the GI50 [1]?
Answer: 4.5 µM

Question: And the GI50 (SN12C)?
Answer: 3.1 µM

Question: And the GI50 (SF-295)?
Answer: 31.3 µM

Question: What about the GI50 (OVCAR-3) of the same molecule?
Answer: 11.2 µM

Question: What about the GI50 (COLO 205) of the same molecule?
Answer: 16.5 µM

Question: What about the GI50 (UACC-62) of the same molecule?
Answer: 8.8 µM

Question: And the GI50 (MDA-MB-231)?
Answer: 2.9 µM

Question: And the GI50 (DU-145)?
Answer: 5.5 µM

Question: What about the GI50 (LOX IMVI) of the same molecule?
Answer: 3.3 µM

Question: What about the GI50 (SR) of the same molecule?
Answer: 2 µM
